# From ChEMBL document CHEMBL3414425, “Synthesis and biological evaluation of new imidazo[2,1-b][1,3,4]thiadiazole-benzimidazole derivatives” (Eur J Med Chem, 2015)
# Active and inactive are the calls of the source. No cut-off for these calls is given here.
# What was measured:
# [1] = tested on: Pseudomonas aeruginosa; test: Antibacterial activity against Pseudomonas aeruginosa at 0.5 mg/ml incubated for 18 hrs by well plate technique; assay type: functional; settings: for zone of inhibition at 500 µg/mL: read-out: DIZ
# In short: (§1)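 Bacteria kept on nutrient agar at 37 °C, grown statically in nutrient broth (start ~10-100 cfu/mL) at 37 °C for 18-24 h. Suspensions diluted in saline and spread on nutrient agar, then wells cut with a cork borer. Compound in DMSO at 1 or 0.5 mg/mL added to wells, 37 °C, 18 h. Inhibition zone diameter measured minus DMSO value; triplicate; streptomycin standard.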
# [2] = tested on: Salmonella typhi; test: Antibacterial activity against Salmonella typhi at 1 mg/ml incubated for 18 hrs by well plate technique; assay type: functional, Salmonella enterica subsp. enterica serovar Typhi; settings: for zone of inhibition at 1000 µg/mL: Salmonella enterica, read-out: DIZ; for diameter of the inhibition zone (DIZ): Salmonella enterica subsp. enterica serovar Typhi
# In short: (§2)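 Well diffusion on nutrient agar; strains kept on nutrient agar at 37 °C, grown statically in nutrient broth 18-24 h at 37 °C, diluted in saline, 0.1 ml spread per plate. Compounds in DMSO at 1 and 0.5 mg/mL added to cork-bored wells; 18 h at 37 °C. Inhibition zone diameter measured, DMSO value subtracted; triplicate; streptomycin reference.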
# [3] = tested on: Staphylococcus aureus; test: Antibacterial activity against Staphylococcus aureus at 1 mg/ml incubated for 18 hrs by well plate technique; assay type: functional; settings: for zone of inhibition at 1000 µg/mL: read-out: DIZ; in short: as §1
# [4] = tested on: Aspergillus flavus; test: Antifungal activity against Aspergillus flavus at 1 mg/ml incubated for 3 days; assay type: functional; settings: for zone of inhibition at 1000 µg/mL: 72 h, read-out: IZ
# In short: (§3)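 Well plate method on potato dextrose agar. Fungal stock suspended in distilled water with Tween 80 and swabbed over plates. Samples in DMSO at 1 and 0.5 mg/mL added to wells, incubated 25 °C for 3 days, then scored for inhibition zones; fluconazole standard.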
# [5] = tested on: Staphylococcus aureus; test: Antibacterial activity against Staphylococcus aureus at 0.5 mg/ml incubated for 18 hrs by well plate technique; assay type: functional; settings: for zone of inhibition at 500 µg/mL: read-out: DIZ; in short: as §1
# [6] = tested on: Aspergillus flavus; test: Antifungal activity against Aspergillus flavus at 0.5 mg/ml incubated for 3 days; assay type: functional; settings: for zone of inhibition at 500 µg/mL: 72 h, read-out: IZ; in short: as §3
# [7] = tested on: Chrysosporium keratinophilum; test: Antifungal activity against Chrysosporium keratinophilum at 1 mg/ml incubated for 3 days; assay type: functional; settings: for zone of inhibition at 1000 µg/mL: 72 h, read-out: IZ; in short: as §3
# [8] = Antioxidant activity assessed as DPPH radical scavenging activity incubated for 10 mins by UV-visible spectrometry; assay type: physicochemical
# In short: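 DPPH free-radical scavenging; absorbance read at 517 nm against a methanol blank. % scavenging = (A control − A sample)/A control × 100.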
# [9] = tested on: Candida albicans; test: Antifungal activity against Candida albicans at 1 mg/ml incubated for 3 days; assay type: functional; settings: for zone of inhibition at 1000 µg/mL: 72 h, read-out: IZ; in short: as §3
# [10] = tested on: Candida albicans; test: Antifungal activity against Candida albicans at 0.5 mg/ml incubated for 3 days; assay type: functional; settings: for zone of inhibition at 500 µg/mL: 72 h, read-out: IZ; in short: as §3
# [11] = tested on: Mycobacterium tuberculosis; test: Antitubercular activity against Mycobacterium tuberculosis H37Rv ATCC 27294/XDR-TB incubated for 28 days by agar dilution method; assay type: functional; settings: 672 h
# In short: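 Agar dilution: two-fold dilutions in Middlebrook 7H11 agar with OADC. Inoculum from fresh 7H11/OADC slants adjusted to 1 mg/mL wet weight in 0.05% Tween 80 saline, diluted 10^-2 (~10⁷ cfu/mL); 5 µL spotted per tube. Incubated 37 °C; MIC, lowest concentration fully inhibiting growth, read after 28 days, in triplicate.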
# [12] = tested on: Escherichia coli; test: Antibacterial activity against Escherichia coli at 1 mg/ml incubated for 18 hrs by well plate technique; assay type: functional; settings: for zone of inhibition at 1000 µg/mL: read-out: DIZ; in short: as §1
# [13] = tested on: Escherichia coli; test: Antibacterial activity against Escherichia coli at 0.5 mg/ml incubated for 18 hrs by well plate technique; assay type: functional; settings: for zone of inhibition at 500 µg/mL: read-out: DIZ; in short: as §1
# [14] = tested on: Salmonella typhi; test: Antibacterial activity against Salmonella typhi at 0.5 mg/ml incubated for 18 hrs by well plate technique; assay type: functional, Salmonella enterica subsp. enterica serovar Typhi; settings: for zone of inhibition at 500 µg/mL: Salmonella enterica, read-out: DIZ; for diameter of the inhibition zone (DIZ): Salmonella enterica subsp. enterica serovar Typhi; in short: as §2
# [15] = Cytotoxicity against African green monkey Vero cells assessed as growth inhibition at 62.5 ug/ml after 72 hrs by MTT assay; assay type: cell-based; settings: chlorocebus sabaeus, read-out: GI
# In short: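 Vero cells grown in MEM + 10% FBS at 37 °C, 5% CO2. Seeded ~10,000 cells/well, 24 h to a partial monolayer. Compounds in DMSO diluted in MEM + 2% FBS (1 mg/ml stock, two-fold dilutions) for 72 h. MTT 3 h, formazan dissolved in propanol, A540. % inhibition = 100 − (mean OD test/mean OD control × 100).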
# [16] = tested on: Chrysosporium keratinophilum; test: Antifungal activity against Chrysosporium keratinophilum at 0.5 mg/ml incubated for 3 days; assay type: functional; settings: for zone of inhibition at 500 µg/mL: 72 h, read-out: IZ; in short: as §3
# [17] = tested on: Pseudomonas aeruginosa; test: Antibacterial activity against Pseudomonas aeruginosa at 1 mg/ml incubated for 18 hrs by well plate technique; assay type: functional; settings: for zone of inhibition at 1000 µg/mL: read-out: DIZ; in short: as §1
SMILES,zone of inhibition at 500 µg/mL [1] [mm],zone of inhibition at 1000 µg/mL [2] [mm],zone of inhibition at 1000 µg/mL [3] [mm],zone of inhibition at 1000 µg/mL [4] [mm],zone of inhibition at 500 µg/mL [5] [mm],zone of inhibition at 500 µg/mL [6] [mm],zone of inhibition at 1000 µg/mL [7] [mm],inhibition (INH) [8] [%],zone of inhibition at 1000 µg/mL [9] [mm],zone of inhibition at 500 µg/mL [10] [mm],MIC [11] [µg/mL],zone of inhibition at 1000 µg/mL [12] [mm],zone of inhibition at 500 µg/mL [13] [mm],zone of inhibition at 500 µg/mL [14] [mm],"inhibition at 72 h, 62.5 ug/ml [15] [%]",zone of inhibition at 500 µg/mL [16] [mm],zone of inhibition at 1000 µg/mL [17] [mm],inhibition zone (IZ) [10],diameter of the inhibition zone (DIZ) [14],further results
Cc1nn2c(-c3nc4ccccc4[nH]3)c(-c3ccc(F)cc3)nc2s1,2,2,2,3,1,2,4,19.9,2,1,6.25,4,3,1,10.6,3,3,,,
Fc1ccc(-c2nc3sc(-c4ccc(Cl)cc4)nn3c2-c2nc3ccccc3[nH]2)cc1,5,3,7,4,3,2,4,21.7,3,1,3.12,5,3,1,10.7,3,8,,,
Cc1ccc(-c2nc3sc(-c4ccc(Cl)cc4)nn3c2-c2nc3ccccc3[nH]2)cc1,1,5,4,5,1,3,5,45.7,4,2,3.12,5,3,3,12.2,2,4,,,
Cc1ccc(-c2nc3sc(C)nn3c2-c2nc3ccccc3[nH]2)cc1,2,6,5,,3,,,28.6,,,3.12,5,2,,5.03,,3,inactive,inactive,inhibition zone (IZ) [4]: inactive; inhibition zone (IZ) [6]: inactive; inhibition zone (IZ) [7]: inactive; inhibition zone (IZ) [9]: inactive; inhibition zone (IZ) [16]: inactive
COc1ccc(-c2nc3sc(-c4ccc(C)cc4)nn3c2-c2nc3cc(Cl)ccc3[nH]2)cc1,3,3,6,3,3,2,4,31.3,3,2,3.12,4,2,1,8.31,2,7,,,
COc1ccc(-c2nc3sc(-c4ccccc4)nn3c2-c2nc3cc([N+](=O)[O-])ccc3[nH]2)cc1,3,6,4,3,2,1,4,23.4,3,,50,4,3,3,,2,5,inactive,,
COc1ccc(-c2nc3sc(C)nn3c2-c2nc3cc([N+](=O)[O-])ccc3[nH]2)cc1,,,,2,,1,3,22.6,2,1,12.5,,,,,2,,,inactive,diameter of the inhibition zone (DIZ) [1]: inactive; diameter of the inhibition zone (DIZ) [2]: inactive; diameter of the inhibition zone (DIZ) [3]: inactive; diameter of the inhibition zone (DIZ) [5]: inactive; diameter of the inhibition zone (DIZ) [12]: inactive; diameter of the inhibition zone (DIZ) [13]: inactive; diameter of the inhibition zone (DIZ) [17]: inactive
COc1ccc(-c2nc3sc(-c4ccc(C)cc4)nn3c2-c2nc3cc([N+](=O)[O-])ccc3[nH]2)cc1,,,,,,,,25.1,,,12.5,,,,,,,inactive,inactive,diameter of the inhibition zone (DIZ) [1]: inactive; diameter of the inhibition zone (DIZ) [2]: inactive; diameter of the inhibition zone (DIZ) [3]: inactive; inhibition zone (IZ) [4]: inactive; diameter of the inhibition zone (DIZ) [5]: inactive; inhibition zone (IZ) [6]: inactive; inhibition zone (IZ) [7]: inactive; inhibition zone (IZ) [9]: inactive; diameter of the inhibition zone (DIZ) [12]: inactive; diameter of the inhibition zone (DIZ) [13]: inactive; inhibition zone (IZ) [16]: inactive; diameter of the inhibition zone (DIZ) [17]: inactive
